Assay results as given in ChEMBL document CHEMBL1921709, “Synthesis and activity of new macrolones: conjugates between 6(7)-(2'-aminoethyl)-amino-1-cyclopropyl-3-carboxylic acid (2'-hydroxyethyl) amides and 4″-propenoyl-azithromycin” (2011).
In brackets after ≈: the same amount, converted by molar mass.

Legend:
Type in all cases: functional
[1] = system: Staphylococcus aureus; assay: Antibacterial activity against erythromycin-sensitive Staphylococcus aureus ATCC 13709 by broth microdilution method
Outline: (§1)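 Broth microdilution following CLSI guidelines, using two-fold serial dilutions of compound. Bacteria were first grown on appropriate agar plates. Read-out is growth inhibition, reported as MIC.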

[2] = system: Streptococcus pneumoniae; assay: Antibacterial activity against erythromycin-sensitive Streptococcus pneumoniae SP 030 by broth microdilution method
Outline: (§2)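 Broth microdilution following CLSI guidelines, except that 5% horse serum replaced lysed blood in the Streptococcus medium. Two-fold serial dilutions of compound were used. Bacteria were first grown on appropriate agar plates. Read-out is growth inhibition, reported as MIC.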

[3] = system: Streptococcus pyogenes; assay: Antibacterial activity against erythromycin-sensitive Streptococcus pyogenes 3565 by broth microdilution method; outline: as §2
[4] = system: Staphylococcus aureus; assay: Antibacterial activity against efflux-mediated macrolide-resistant Staphylococcus aureus PK1 by broth microdilution method
Outline: (§3)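 Standard CLSI broth microdilution MIC test with automated double dilutions of compound. Bacteria were pre-grown on appropriate agar plates.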

[5] = system: Streptococcus pneumoniae; assay: Antibacterial activity against efflux-mediated macrolide-resistant Streptococcus pneumoniae Ci137 by broth microdilution method
Outline: (§4)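 CLSI broth microdilution MIC with automated double dilutions of compound. The medium was supplemented with 5% horse serum in place of lysed blood. Bacteria were pre-grown on appropriate agar plates.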

[6] = system: Streptococcus pyogenes; assay: Antibacterial activity against efflux-mediated macrolide-resistant Streptococcus pyogenes Finland 2 by broth microdilution method; outline: as §4
[7] = system: Staphylococcus aureus; assay: Antibacterial activity against inducible macrolide, lincosamide and streptogramin B-resistant Staphylococcus aureus 90256/97 by broth microdilution method; outline: as §3
[8] = system: Streptococcus pneumoniae; assay: Antibacterial activity against inducible macrolide-resistant, constitutive lincosamide and streptogramin-resistant Streptococcus pneumoniae 134 GR M by broth microdilution method; outline: as §4
[9] = system: Streptococcus pyogenes; assay: Antibacterial activity against inducible macrolide-lincosamide-streptogramin B resistant Streptococcus pyogenes Finland 11 by broth microdilution method; outline: as §4
[10] = system: Streptococcus pneumoniae; assay: Antibacterial activity against constitutive macrolide, lincosamide, streptogramin-resistant Streptococcus pneumoniae 58 spain by broth microdilution method; outline: as §4
[11] = system: Streptococcus pyogenes; assay: Antibacterial activity against constitutive macrolide, lincosamide, streptogramin-resistant Streptococcus pyogenes 166 GR-Micro by broth microdilution method; outline: as §4
[12] = system: Staphylococcus aureus; assay: Antibacterial activity against constitutive macrolide, lincosamide, streptogramin-resistant Staphylococcus aureus PK2 by broth microdilution method; outline: as §3
[13] = system: Haemophilus influenzae; assay: Antibacterial activity against Haemophilus influenzae ATCC 49247 by broth microdilution method; outline: as §1
[14] = system: Moraxella catarrhalis; assay: Antibacterial activity against Moraxella catarrhalis ATCC 23246 by broth microdilution method; outline: as §1

| SMILES | MIC [1] [µg/mL] | MIC [2] [µg/mL] | MIC [3] [µg/mL] | MIC [4] [µg/mL] | MIC [5] [µg/mL] | MIC [6] [µg/mL] | MIC [7] [µg/mL] | MIC [8] [µg/mL] | MIC [9] [µg/mL] | MIC [10] [µg/mL] | MIC [11] [µg/mL] | MIC [12] [µg/mL] | MIC [13] [µg/mL] | MIC [14] [µg/mL] |
| --- | --- | --- | --- | --- | --- | --- | --- | --- | --- | --- | --- | --- | --- | --- |
| CC[C@H]1OC(=O)[C@H](C)[C@@H](O[C@H]2C[C@@](C)(OC)[C@@H](OC(=O)CCN(C)CCNc3cc4c(cc3F)c(=O)c(C(=O)NCCO)cn4C3CC3)[C@H](C)O2)[C@H](C)[C@@H](O[C@@H]2O[C@H](C)C[C@H](N(C)C)[C@H]2O)[C@](C)(O)C[C@@H](C)CN(C)[C@H](C)[C@@H](O)[C@]1(C)O | 16 (≈ 13.7 µM) | ≤ 0.125 | 0.5 (≈ 0.429 µM) | > 64 | 2 (≈ 1.72 µM) | 16 (≈ 13.7 µM) | > 64 | 16 (≈ 13.7 µM) | 16 (≈ 13.7 µM) | > 64 | > 64 | > 64 | 16 (≈ 13.7 µM) | 8 (≈ 6.86 µM) |
| COC(=O)c1cn(C2CC2)c2cc(Cl)c(NCCNC(=O)OC(C)(C)C)cc2c1=O | > 64 | > 64 | > 64 | > 64 | > 64 | > 64 | > 64 | > 64 | > 64 | > 64 | > 64 | > 64 | > 64 | > 64 |
| COC(=O)c1cn(C2CC2)c2cc(NCCNC(=O)OC(C)(C)C)c(F)cc2c1=O | > 64 | > 64 | > 64 | > 64 | > 64 | > 64 | > 64 | > 64 | > 64 | > 64 | > 64 | > 64 | > 64 | 8 (≈ 19.1 µM) |
| CC(C)(C)OC(=O)NCCNc1cc2c(=O)c(C(=O)NCCO)cn(C3CC3)c2cc1Cl | > 64 | 16 (≈ 34.4 µM) | 64 (≈ 138 µM) | > 64 | > 64 | > 64 | > 64 | > 64 | > 64 | > 64 | > 64 | > 64 | > 64 | 32 (≈ 68.8 µM) |
| CC(C)(C)OC(=O)NCCNc1cc2c(cc1F)c(=O)c(C(=O)NCCO)cn2C1CC1 | 64 (≈ 143 µM) | 16 (≈ 35.7 µM) | 16 (≈ 35.7 µM) | > 64 | > 64 | > 64 | > 64 | > 64 | > 64 | > 64 | > 64 | > 64 | > 64 | 16 (≈ 35.7 µM) |
| NCCNc1cc2c(=O)c(C(=O)NCCO)cn(C3CC3)c2cc1Cl | > 64 | 64 (≈ 175 µM) | > 64 | > 64 | > 64 | > 64 | > 64 | > 64 | > 64 | > 64 | > 64 | > 64 | > 64 | 64 (≈ 175 µM) |
| NCCNc1cc2c(cc1F)c(=O)c(C(=O)NCCO)cn2C1CC1 | > 64 | > 64 | > 64 | > 64 | > 64 | > 64 | > 64 | > 64 | > 64 | > 64 | > 64 | > 64 | > 64 | > 64 |
| CC[C@H]1OC(=O)[C@H](C)[C@@H](O[C@H]2C[C@@](C)(OC)[C@@H](OC(=O)CCNCCNc3cc4c(=O)c(C(=O)NCCO)cn(C5CC5)c4cc3Cl)[C@H](C)O2)[C@H](C)[C@@H](O[C@@H]2O[C@H](C)C[C@H](N(C)C)[C@H]2O)[C@](C)(O)C[C@@H](C)CN(C)[C@H](C)[C@@H](O)[C@]1(C)O | 4 (≈ 3.43 µM) | ≤ 0.125 | ≤ 0.125 | > 64 | 2 (≈ 1.71 µM) | 4 (≈ 3.43 µM) | > 64 | 32 (≈ 27.4 µM) | 1 (≈ 0.856 µM) | 16 (≈ 13.7 µM) | 32 (≈ 27.4 µM) | > 64 | 4 (≈ 3.43 µM) | 0.5 (≈ 0.428 µM) |
| CC[C@H]1OC(=O)[C@H](C)[C@@H](O[C@H]2C[C@@](C)(OC)[C@@H](OC(=O)CCNCCNc3cc4c(cc3F)c(=O)c(C(=O)NCCO)cn4C3CC3)[C@H](C)O2)[C@H](C)[C@@H](O[C@@H]2O[C@H](C)C[C@H](N(C)C)[C@H]2O)[C@](C)(O)C[C@@H](C)CN(C)[C@H](C)[C@@H](O)[C@]1(C)O | 4 (≈ 3.47 µM) | ≤ 0.125 | ≤ 0.125 | > 64 | 4 (≈ 3.47 µM) | 16 (≈ 13.9 µM) | > 64 | 64 (≈ 55.6 µM) | 4 (≈ 3.47 µM) | 32 (≈ 27.8 µM) | > 64 | > 64 | 4 (≈ 3.47 µM) | 0.5 (≈ 0.434 µM) |
| CC[C@H]1OC(=O)[C@H](C)[C@@H](O[C@H]2C[C@@](C)(OC)[C@@H](OC(=O)CCN(C)CCNc3cc4c(=O)c(C(=O)NCCO)cn(C5CC5)c4cc3Cl)[C@H](C)O2)[C@H](C)[C@@H](O[C@@H]2O[C@H](C)C[C@H](N(C)C)[C@H]2O)[C@](C)(O)C[C@@H](C)CN(C)[C@H](C)[C@@H](O)[C@]1(C)O | 2 (≈ 1.69 µM) | ≤ 0.125 | ≤ 0.125 | 32 (≈ 27.1 µM) | 0.5 (≈ 0.423 µM) | 2 (≈ 1.69 µM) | > 64 | 4 (≈ 3.38 µM) | 2 (≈ 1.69 µM) | 32 (≈ 27.1 µM) | > 64 | > 64 | 4 (≈ 3.38 µM) | 1 (≈ 0.846 µM) |
| CC[C@H]1OC(=O)[C@H](C)[C@@H](O[C@H]2C[C@@](C)(OC)[C@@H](OC(=O)CCNCCNc3ccc4c(c3)c(=O)c(C(=O)NCCO)cn4C3CC3)[C@H](C)O2)[C@H](C)[C@@H](O[C@@H]2O[C@H](C)C[C@H](N(C)C)[C@H]2O)[C@](C)(O)C[C@@H](C)CN(C)[C@H](C)[C@@H](O)[C@]1(C)O | 4 (≈ 3.53 µM) | ≤ 0.125 | 0.25 (≈ 0.221 µM) | > 64 | 4 (≈ 3.53 µM) | 16 (≈ 14.1 µM) | > 64 | 32 (≈ 28.2 µM) | 4 (≈ 3.53 µM) | > 64 | > 64 | > 64 | 8 (≈ 7.06 µM) | 0.5 (≈ 0.441 µM) |
| CC[C@H]1OC(=O)[C@H](C)[C@@H](O[C@H]2C[C@@](C)(OC)[C@@H](OC(=O)CCN(C)CCNc3ccc4c(c3)c(=O)c(C(=O)NCCO)cn4C3CC3)[C@H](C)O2)[C@H](C)[C@@H](O[C@@H]2O[C@H](C)C[C@H](N(C)C)[C@H]2O)[C@](C)(O)C[C@@H](C)CN(C)[C@H](C)[C@@H](O)[C@]1(C)O | 2 (≈ 1.74 µM) | ≤ 0.125 | 0.25 (≈ 0.218 µM) | 64 (≈ 55.8 µM) | 1 (≈ 0.871 µM) | 4 (≈ 3.49 µM) | > 64 | 4 (≈ 3.49 µM) | 4 (≈ 3.49 µM) | > 64 | > 64 | > 64 | 4 (≈ 3.49 µM) | 1 (≈ 0.871 µM) |
| CC[C@H]1OC(=O)[C@H](C)[C@@H](O[C@H]2C[C@@](C)(OC)[C@@H](O)[C@H](C)O2)[C@H](C)[C@@H](O[C@@H]2O[C@H](C)C[C@H](N(C)C)[C@H]2O)[C@](C)(O)C[C@@H](C)CN(C)[C@H](C)[C@@H](O)[C@]1(C)O [AZITHROMYCIN] | 0.5 (≈ 0.668 µM) | ≤ 0.125 | ≤ 0.125 | > 64 | 8 (≈ 10.7 µM) | 8 (≈ 10.7 µM) | > 64 | > 64 | 16 (≈ 21.4 µM) | > 64 | > 64 | > 64 | 1 (≈ 1.34 µM) | ≤ 0.125 |
